The record followed here is article PMC2669314 (Journal of medicinal chemistry, 2009).

Like-named read-outs stand apart in the source and are kept apart here. Where a SMILES comes first, the peptide text is derived from it. [ ]: non-standard residue; d: D form. The star is where a group is joined. FITC = O=C1OC2(c3ccc(O)cc3Oc3cc(O)ccc32)c2ccc(NC(=S)*)cc21; pY = N[C@@H](Cc1ccc(OP(=O)(O)O)cc1)C(=O)O; Ahx = NCCCCCC(=O)O

For experiment [1], the target named is T1, Shc SH2 domain (Homo sapiens, UniProt P29353).
T1 sequence (P29353 488-579 limits assumed): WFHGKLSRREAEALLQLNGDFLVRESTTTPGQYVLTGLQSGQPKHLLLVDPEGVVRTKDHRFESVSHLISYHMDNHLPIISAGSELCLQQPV
Description: Fluorescence anisotropy competition assay using peptide 8 as reference peptide. The experiment is classed as binding. On the technique in general: Polarisation of emitted light reports the rotation of a fluorescent probe.

Experiment [2] addresses T1, Shc SH2 domain. Description: Steady state. The class given is binding. To be noted: for Kd ± s.d.: Table 1, FITC-labelled peptides, n.b. = no binding. The essentials:
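Direct titration: 5 nM N-terminal fluorescein-labelled peptide in 1× BS with 10% (v/v) DMSO, with Shc protein serially diluted in from a 100 μM starting concentration. Excitation at 485 nm and parallel/perpendicular emission at 535 nm. Kd comes from fitting anisotropy against protein concentration to a single-site quadratic binding model, corrected for the bound/free fluorescence intensity ratio.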

For experiment [3], the target named is T2, Shc SH2 domain protein (UniProt P29353).
T2 sequence: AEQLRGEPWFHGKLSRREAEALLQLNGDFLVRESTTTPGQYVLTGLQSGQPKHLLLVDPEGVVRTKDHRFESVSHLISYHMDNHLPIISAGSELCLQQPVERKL
As to the kind of experiment: fluorescence polarisation.

In experiment [4] the target is FITC-NH-(CH2)4-CO-pY-Q-G-L-S-amide. As to the kind of experiment: fluorescence polarisation.
For experiment [5], the target named is FITC-NH-(CH2)2-CO-L-pY-Q-G-L-S-amide. Description: fluorescence polarisation.
The target of experiment [6] is FITC-NH-(CH2)4-CO-L-pY-Q-G-L-S-amide. Description: fluorescence polarisation.
The target in the next experiment is FITC-pY-Q-G-L-S-amide. As to the kind of experiment: fluorescence polarisation.
The target of experiment [7] is FITC-NH-(CH2)5-CO-pY-Q-G-L-S-amide. As to the kind of experiment: fluorescence polarisation.
Experiment [8] has as its target FITC-NH-(CH2)3-CO-pY-Q-G-L-S-amide. Description: fluorescence polarisation.
The target of experiment [9] is FITC-NH-(CH2)3-CO-L-pY-Q-G-L-S-amide. As to the kind of experiment: fluorescence polarisation.
For experiment [10], the target named is FITC-NH-(CH2)2-CO-pY-Q-G-L-S-amide. As to the kind of experiment: fluorescence polarisation.
The target in experiment [11] is T2, Shc SH2 domain protein. As to the kind of experiment: fluorescence polarisation. The source holds these as a separate data set.

As a reminder, the IC50 is the concentration needed to halve the response being measured. Low readings indicate higher potency, high ones lower potency. Regarding `CC(=O)N[C@@H](Cc1ccc(OP(=O)(O)O)cc1)C(=O)N[C@@H](CCC(N)=O)C(=O)NCC(=O)N[C@@H](CC(C)C)C(=O)N[C@@H](CO)C(N)=O` [Ac-pY-Q-G-L-S-amide] (HELM PEPTIDE1{[ac].[O=C([C@H](Cc1ccc(OP(=O)(O)O)cc1)N[*:1])[*:2]].Q.G.L.S.[am]}$$$$V2.0), the half-maximal inhibitory concentration (IC50) on Shc SH2 domain [1] was determined as 112.5 ± 0.7 µM. The “Shc SH2 domain binding affinity relative to parent Gly-containing peptide 45” value on Shc SH2 domain [1] (relative to 45 (IC50 = 248 μM)) was “approximate doubling of binding affinity”. On to `CC(=O)N[C@@H](Cc1ccc(OP(=O)(O)O)cc1)C(=O)N[C@@H](CCC(N)=O)C(=O)NCC(N)=O` [Ac-pY-Q-G-amide] (HELM PEPTIDE1{[ac].[O=C([C@H](Cc1ccc(OP(=O)(O)O)cc1)N[*:1])[*:2]].Q.G.[am]}$$$$V2.0), for which the IC50 on Shc SH2 domain [1] was above 500 µM.

The term Kd denotes the concentration at which binding is half-saturated. Regarding `CC(C)C[C@H](NC(=O)CNC(=O)[C@H](CCC(N)=O)NC(=O)[C@H](Cc1ccc(OP(=O)(O)O)cc1)NC(=O)[C@H](CC(C)C)NC(=S)Nc1ccc2c(c1)C(=O)OC21c2ccc(O)cc2Oc2cc(O)ccc21)C(=O)N[C@@H](CO)C(N)=O` [compound 3, FITC-L-pY-Q-G-L-S-amide] (HELM PEPTIDE1{[O=C1OC2(c3ccc(O)cc3Oc3cc(O)ccc32)c2ccc(NC(=S)[*:2])cc21].L.[O=C([C@H](Cc1ccc(OP(=O)(O)O)cc1)N[*:1])[*:2]].Q.G.L.S.[am]}$$$$V2.0), the dissociation constant Kd entry at Shc SH2 domain [2] (FITC-containing peptides) is “complete loss of binding affinity”. In addition, the “Kd ± s.d.” value on Shc SH2 domain [2] was “n.b. ^b”.

With `CC(C)C[C@H](NC(=O)CNC(=O)[C@H](CCC(N)=O)NC(=O)[C@H](Cc1ccc(OP(=O)(O)O)cc1)NC(=O)[C@H](CC(C)C)NC(=O)CCCCCNC(=S)Nc1ccc2c(c1)C(=O)OC21c2ccc(O)cc2Oc2cc(O)ccc21)C(=O)N[C@@H](CO)C(N)=O` [compound 14, FITC-NH-(CH2)5-CO-L-pY-Q-G-L-S-amide] ({FITC-Ahx}-L[pY]QGLS-NH2), the “Kd ± s.d.” value on Shc SH2 domain [2] is “n.b”. As to `CC(=O)NCCCCC(=O)N[C@@H](Cc1ccc(OP(=O)(O)O)cc1)C(=O)N[C@@H](CCC(N)=O)C(=O)NCC(=O)N[C@@H](CC(C)C)C(=O)N[C@@H](CO)C(N)=O` [compound 15, Ac-NH-(CH2)4-CO-pY-Q-G-L-S-amide] (HELM PEPTIDE1{[ac].[O=C(CCCCN[*:1])[*:2]].[O=C([C@H](Cc1ccc(OP(=O)(O)O)cc1)N[*:1])[*:2]].Q.G.L.S.[am]}$$$$V2.0), the IC50 at Shc SH2 domain [1] came out at 158 ± 10 µM. As to “Ac-pY-Q-G-L-S-NHR, R = allyl, no N-allyl substitution (peptide 31)”, in the experiment with Shc SH2 domain protein [3], the IC50 turned out to be 189 µM. Still for that read-out and setting: the result for “Ac-pY-Q-G-L-S-NHR, R = homoallyl, no N-allyl substitution (peptide 35)” reads 165 µM; that for Ac-pY-Q-G-L-S-amide (peptide), 112 µM. For “FITC-NH-(CH2) -CO-L-pY-Q-G-L-S-amide (LYQGLS; not fully specified; FITC-NH-(CH2)-CO- on the N-terminus; phosphotyrosine at 2; C-terminal amide) [compound 10]”, the “Kd ± s.d.” value with Shc SH2 domain [2] was “n.b”.

Turning to “FITC-NH-(CH2)-CO-pY-Q-G-L-S-amide (YQGLS; not fully specified; FITC-NH-(CH2)-CO- on the N-terminus; phosphotyrosine at 1; C-terminal amide) [compound 5]”, the “Kd ± s.d.” value in the experiment with Shc SH2 domain [2] was “n.b”. Turning to “Shc SH2 domain protein (from UniProt P29353 480-583) (domain or fragment)”, the Kd in experiment [4] came out at 0.35 µM; in experiment [5], 7.6 µM; in experiment [6] it was 8.9 µM; with FITC-pY-Q-G-L-S-amide, 12.4 µM; in [7], 4.7 µM; in experiment [8], 7.2 µM. Besides, the dissociation constant (Kd) stood at 8.6 µM in experiment [9] and 1.09 µM in experiment [10].

B1: Ac-pY-Q-G-L-amide (peptide)
peptide: YQGL
HELM: PEPTIDE1{[ac].[O=C([C@H](Cc1ccc(OP(=O)(O)O)cc1)N[*:1])[*:2]].Q.G.L.[am]}$$$$V2.0
SMILES: CC(=O)N[C@@H](Cc1ccc(OP(=O)(O)O)cc1)C(=O)N[C@@H](CCC(N)=O)C(=O)NCC(=O)N[C@@H](CC(C)C)C(N)=O
The molecule B1 had a half-inhibitory concentration (IC50) with Shc SH2 domain protein [11] of 248 µM.

Molecule Ac-[pY]QGL-{NH‑allyl} [Ac-pY-Q-G-L-NHR, R = allyl, no N-allyl substitution (peptide 38)] registered an IC50 with Shc SH2 domain protein [11] of 91 µM. This IC50 is about 2.7-fold lower than that of the molecule before.
